ChEMBL document CHEMBL4311987, “Discovery of novel allosteric site and covalent inhibitors of FBPase with potent hypoglycemic effects” (Eur J Med Chem, 2019)

Experiment: Cytotoxicity against C57BLKS rat Primary hepatocytes assessed as cell viability incubated for 6 hrs by SRB assay
Type: cell-based, Hepatocyte
Details: read-out: Activity
Outline: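 Rat primary hepatocytes under physiological conditions exposed to compounds for 6 h. Viability read by sulforhodamine B staining. Means ± SEM of four independent experiments.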

Compound: CCOC(=O)C(C)(C)Oc1ccc(F)c(/C=C/[N+](=O)[O-])c1
- viability at 6 h: > 80%
